In the library only some 1.3% were active in any assay of this set; here they are far more common.
PLC-gamma1 inh = blocks human PLC-gamma1 enzyme activity; P19174; inhibition, % at 12.2 µM; 370,000 compounds, 0.84% hits; purified PLC-gamma1, fluorogenic substrate, fluorescence; AID 720700; in the data active = inhibition above about 9.5%
NTR1 ag = agonists of human neurotensin receptor NTR1; P30989; NTR1-U2OS beta-arrestin-GFP spot imaging, agonist mode; activation, % at 20 µM; 330,000 compounds, 0.17% hits; AID 493036;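 active = activation at or above 40% of the spot to cytoplasm intensity ratio, with at least 20 cells analyzed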
Target sequence (P30989 whole entry, looked up): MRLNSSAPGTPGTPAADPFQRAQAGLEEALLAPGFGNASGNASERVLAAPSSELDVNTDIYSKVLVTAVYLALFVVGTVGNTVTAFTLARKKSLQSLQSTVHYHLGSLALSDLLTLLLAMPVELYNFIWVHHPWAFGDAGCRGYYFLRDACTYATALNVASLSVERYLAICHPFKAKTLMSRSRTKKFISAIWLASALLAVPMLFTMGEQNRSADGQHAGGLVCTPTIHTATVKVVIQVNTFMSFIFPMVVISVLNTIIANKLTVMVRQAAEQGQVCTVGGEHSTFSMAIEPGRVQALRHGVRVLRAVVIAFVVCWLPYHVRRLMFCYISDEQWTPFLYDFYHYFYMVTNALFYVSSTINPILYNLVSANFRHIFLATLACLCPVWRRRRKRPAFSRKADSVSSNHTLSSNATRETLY
Arrestin-AP2 inh = inhibitors of human beta-arrestin and AP2 interaction. FITC-arrestin peptide / GST-AP2 beads, flow cytometry; AP2 beta2 appendage carries R879A mutation. inhibition, % at 10 µM. 340,000 compounds, 0.31% hits. AID 504490;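 active = inhibition above a set limit, near 3 SD of compounds lacking own fluorescence, cut at about 54% in these data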
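system = GST-tagged AP2 beta2-adaptin appendage (R879A) on 4 µm glutathione beads | reagent = FITC-labelled arrestin peptide probe, 50 nM final | schedule = compound with beads 12 min RT, then probe 1 h RT | signal = HyperCyt-sampled flow cytometry, FL1 channel, ex 488/em 535 nm | read-out = percent response from loss of bead-bound FITC fluorescence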
PLC-beta3 inh = inhibitors of human phospholipase C beta3; Q01970; Purified PLC-beta3, fluorogenic substrate, fluorescence; inhibition, % at 12.2 µM; 370,000 compounds, 0.18% hits; AID 720704
PLCgamma1 ctr = PLC-gamma1 inhibition, counter-screen for PLC-beta3 hits | purified PLC-gamma1, fluorogenic substrate, fluorescence | 3,300 compounds, 3.1% hits | shares compounds with PLC-gamma1 inh | AID 743258 | inhibition, % at 12.3 µM; in the data active = inhibition above about 9.5%
PLCbeta3 conf = confirmation of human PLC-beta3 inhibitors | shares compounds with PLC-gamma1 inh | purified PLC-beta3, fluorogenic substrate fluorescence | inhibition, % at 12.3 µM | 3,300 compounds, 1% hits | AID 743261
Each line names hits and unclear results; the compound was inactive in the other large screens (follow-up assays come after a bar, where shown). Cut-off read from the data, not from the text of the source, unless noted: active = inhibition above about 11%; inactive = the rest.

CN1C(=O)c2cc(NC(=O)c3ccccc3)ccc2OC[C@H]2O[C@@H](CC(=O)NCC3CC3)CC[C@@H]21	none (no result: NTR1 ag, Arrestin-AP2 inh)
COC(=O)C1=C(C)N(Cc2ccccc2C(F)(F)F)C(=NCc2ccc(C(F)(F)F)cc2)NC1c1cccc(Cl)c1 (stereo not drawn)	none (no result: NTR1 ag, Arrestin-AP2 inh)
Cc1ccc(SCCNC(=O)C(C)C)cc1	PLC-gamma1 inh 9.7 | PLCgamma1 ctr inactive | PLCbeta3 conf inactive
C[C@H]1CCC[C@]2(O[C@@H](CCO)C[C@@H](O)[C@@H]2O)O1	PLC-gamma1 inh 9.9 | PLCgamma1 ctr inactive | PLCbeta3 conf inactive
Cc1ccsc1/C=N/NC(=O)C1CC(=O)N(c2ccccc2)C1 (stereo not drawn)	PLC-beta3 inh 11.2 | PLCgamma1 ctr inactive | PLCbeta3 conf inactive
COc1cccc(C2CC(c3cccs3)=NN2C(=O)CSC2=NN3CCCC(=O)N=C3S2)c1OC (stereo not drawn)	none
Cc1nnc(SCCC#N)n(CCC#N)c1=O	none
CSc1ccc(S(=O)(=O)NCc2ccc(C)cc2)cc1	none
COc1ccc(C(c2nnnn2Cc2ccccc2)N2CCN(c3ccccc3)CC2)cc1 (stereo not drawn)	none
C[C@H]1[C@@H](OC(=O)NC2CCCCC2)CC[C@@]23CCCN2C(=O)CCC[C@@H]13	none (no result: NTR1 ag, Arrestin-AP2 inh)
COC(=O)[C@]12C[C@H](CC(=O)NCC3CCCCC3)C(=O)N(Cc3ccccc3)C1=C[C@H](C(C)C)O[C@@H]2C1CC1	PLC-beta3 inh 12 (no result: NTR1 ag, Arrestin-AP2 inh) | PLCgamma1 ctr inactive | PLCbeta3 conf inactive
COc1cc2c(cc1OC)[C@@H](NC(=O)c1ccncc1)[C@H](C)[C@H]2c1ccccc1	none (no result: NTR1 ag, Arrestin-AP2 inh)
CCCCc1nc2ccccc2c(=O)n1NC(=O)c1c(O)c2c(n(CC(C)C)c1=O)CCCC2	PLC-gamma1 inh 12.5 (no result: NTR1 ag) | PLCgamma1 ctr inactive | PLCbeta3 conf inactive
CCOCCCNC(=O)CN1CCN(S(=O)(=O)c2ccc3c(c2)CCC3)CC1	PLC-gamma1 inh 9.6 | PLCgamma1 ctr inactive | PLCbeta3 conf inactive
Cn1c(SCC(=O)Nc2ccccc2-c2ccccc2)nnc1-c1cnccn1	none (no result: NTR1 ag, Arrestin-AP2 inh)
Cc1cccc(N/C=C/C(=O)c2ccc(Cl)cc2)c1	none
CCCCOCC1CN(CCCC)S(=O)(=O)c2c(cccc2Sc2ccc(SC)cc2)O1 (stereo not drawn)	none (no result: NTR1 ag, Arrestin-AP2 inh)
CCOC(=O)C1=C(COC(=O)/C=C/c2ccccc2)NC(=O)NC1C (stereo not drawn)	none
COc1ccc(C(=O)NCC(C)(C)N2CCOCC2)cc1S(=O)(=O)NCc1ccc(Cl)cc1	PLC-gamma1 inh 12 (no result: NTR1 ag) | PLCgamma1 ctr inactive | PLCbeta3 conf inactive
O=C(NCc1ccccc1)C1COc2ccccc2O1 (stereo not drawn)	PLC-gamma1 inh 9.8 | PLCgamma1 ctr inactive | PLCbeta3 conf inactive
O=C(NN1C(=O)CSC1=S)C(=O)NN1C(=O)CSC1=S	PLC-gamma1 inh 44 | PLCgamma1 ctr 71 | PLCbeta3 conf inactive
COC(=O)[C@]12C[C@H](CC(=O)N3CCCCC3)C(=O)N(Cc3ccc(Cl)cc3Cl)C1=C[C@H](COCc1ccccc1)O[C@@H]2C	none (no result: NTR1 ag, Arrestin-AP2 inh)
Cc1cc(C)nc(NCC(O)COc2ccccc2C)n1 (stereo not drawn)	PLC-gamma1 inh 12 | PLCgamma1 ctr inactive | PLCbeta3 conf inactive
COc1ccc(C(=O)CN2C(=O)C(C)(C)Oc3ccc(C(=O)N4CCCCCC4)cc32)cc1	PLC-beta3 inh 23 | PLCgamma1 ctr inactive | PLCbeta3 conf inactive
Cc1cc2ncn(S(=O)(=O)N3CCCCC3)c2cc1C	none
CCOC(=O)[C@@]12CCCC=C1N(CCc1ccc(Cl)cc1)C(=O)[C@H]2CC(=O)N1CCC(c2ccccc2)CC1	none (no result: NTR1 ag, Arrestin-AP2 inh)
O=C(CN1C(=O)/C(=C/c2ccco2)SC1=S)Nc1ccc(O)c(C(=O)O)c1	PLC-gamma1 inh 46 | PLCgamma1 ctr 36 | PLCbeta3 conf inactive
CN(C)c1ccc(O)c2c1CC1CC3[C@@H](N(C)C)C(=O)C(C(N)=O)=C(O)[C@]3(O)C(=O)C1=C2O (stereo partly drawn)	PLC-gamma1 inh 17 | PLCgamma1 ctr inactive | PLCbeta3 conf inactive
COC(=O)C1=C(C)N(Cc2ccccc2C(F)(F)F)C(=NCc2ccc(C(F)(F)F)cc2)NC1c1ccc(Cl)cc1 (stereo not drawn)	none (no result: NTR1 ag, Arrestin-AP2 inh)
CC(=O)C1=C(C)N(CC(C)C)C(=S)NC1c1cccc(Cl)c1 (stereo not drawn)	none (no result: NTR1 ag, Arrestin-AP2 inh)
CSc1ccn(CCC(=O)O)c(=O)n1	none
CCOC(=O)c1c(C)n(-c2ccc(C)cc2)c2c(C(C(C)=O)C(=O)O)c(Br)c(O)c(O)c12 (stereo not drawn)	none
CCN(C(=O)[C@@H]1CC(=O)O[C@@H]1c1ccccc1)c1ccccc1	none (no result: NTR1 ag, Arrestin-AP2 inh)
COc1ccc(Cl)cc1NC(=O)c1nnn(CC(=O)Nc2ccc(C)c(C)c2)c1N	PLC-gamma1 inh 9.7 | PLCgamma1 ctr inactive | PLCbeta3 conf inactive
Clc1ccc(-c2c[n+](Cc3ccc(Cl)cc3Cl)c3n2CCCCC3)cc1	PLC-gamma1 inh 11 | PLCgamma1 ctr inactive | PLCbeta3 conf inactive

Screens from PubChem.
